The IC50 is the point on the concentration scale where inhibition reaches its midpoint. In general, ΔTm refers to the shift of the melting midpoint relative to a reference. A word on the Kd: it is the concentration at which binding is half-saturated.

The text below walks through data of ChEMBL document CHEMBL4699573, “Design, Synthesis, and Pharmacological Evaluation of Analogues Derived from the PLEV Tetrapeptide as Protein-Protein Interaction Modulators of Voltage-Gated Sodium Channel 1.6” (J Med Chem, 2020).

The structures appear in SMILES notation. Active and inactive are the calls of the source. The rule behind the calls is not given here. Starred links: 1 amine or outer side, 2 acyl side, 3 side chain; linkers in the order of their positions; H or OH if unused. Residues, ends and D or L forms follow the SMILES beside them. *: point of attachment. Adamantane1carbonyl = O=C(C12CC3CC(CC(C3)C1)C2)*; Benzenesulfonyl(4-F) = O=S(=O)(c1ccc(F)cc1)*; NH(1-Adamantyl) = C1C2CC3CC1CC(N*)(C2)C3; Fmoc = O=C(OCC1c2ccccc2-c2ccccc21)*; Benzoyl(4-F) = O=C(c1ccc(F)cc1)*; Piperazinyl(4-Me) = CN1CCN(*)CC1; Morpholide = C1CN(*)CCO1; Cbz = O=C(OCc1ccccc1)*; CO = O=C([*:1])[*:2]; NHBn = c1ccc(CN*)cc1; NHCH2CH2OH = OCCN*; X2 = C1O[C@@H]1CO*; OtBu = CC(C)(C)O*; OAll = C=CCO* A value given as a limit tells only on which side of the number the result lay.

Data set [1] in a line: Modulation of recombinant human FGF141b (1 to 252 residues)-recombinant human Nav1.6 C-terminal tail (1763 to 1976 residues) protein-protein interaction expressed in HEK293 cells measured at 2 mins interval for 20 mins by split-luciferase complementation assay. It counts as cell-based. The gist of the method:
(§1)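 Double-stable HEK293 line expressing CLuc-FGF14 and CD4-Nav1.6-C-tail-NLuc, kept on G418 and puromycin. Cells seeded for 24 h, then given compound for 1 h in serum-free, phenol red-free DMEM/F12 with a final 0.5% DMSO: 50 μM for screening, 0.25–100 μM over eight concentrations for dose-response; n = 4. D-luciferin added and read every 2 min for 20 min at 37 °C. Peak luminescence expressed as percent of per-plate DMSO mean (n = 32). IC50 from four-parameter nonlinear fit. At least 3 experiments.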

The subject of data set [2] is HEK293. The data set can be described thus: Inhibition of full-length Photinus pyralis luciferase transfected in HEK293 cells at 25 uM incubated for 1 hrs by split-luciferase complementation assay. It counts as cell-based. The method in brief:
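HEK293 cells transfected with full-length Photinus pyralis luciferase, then treated 1 h with 25 μM compound (n = 4) or 0.5% DMSO (n = 32). Luminescence read after D-luciferin addition, as in the LCA, normalized to per-plate DMSO controls. One-way ANOVA with Dunnett's test.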

Data set [3] deals with HEK293. The data set is described as follows: Modulation of recombinant human FGF141b (1 to 252 residues)-recombinant human Nav1.6 C-terminal tail (1763 to 1976 residues) protein-protein interaction expressed in HEK293 cells assessed as relative luminescence value at 50 uM measured at 2 mins interval for 20 mins by split-luciferase complementation assay relative to control. It counts as cell-based. Conditions: time min 2-20. The method in brief:
as §1

In data set [4] the test system is HEK293. The data set can be described thus: Cytotoxicity against HEK293 cells assessed as reduction in cell viability measured after 18 hrs by celltiter-blue assay. Particulars: human, hek293, 18 h. A general note: Alamar Blue is a resazurin reagent that responds to reducing activity.
Data set [5] relates to HEK293. The data set is described as follows: Modulation of recombinant human FGF141b (1 to 252 residues)-recombinant human Nav1.6 C-terminal tail (1763 to 1976 residues) protein-protein interaction expressed in HEK293 cells measured at 2 mins interval for 20 mins by split-luciferase complementation assay relative to control. Particulars: filed as modulator, time min 2-20. It is filed as cell-based. The gist of the method: as §1

Data set [6] concerns the target T1, Sodium channel protein type 8 subunit alpha (Homo sapiens, UniProt Q9UQD0). The data set is described as follows: Binding affinity to human recombinant Nav1.6 C-terminal domain expressed in Escherichia coli BL21 assessed as assessed as induction of protein denaturation by measuring change in melting temperature at 10 uM by fluorescent dye based thermal shift assay. Particulars: filed as modulator, dose 50.0 µM.
Target sequence in this assay (Q9UQD0 whole entry, looked up, the tested form may be a part): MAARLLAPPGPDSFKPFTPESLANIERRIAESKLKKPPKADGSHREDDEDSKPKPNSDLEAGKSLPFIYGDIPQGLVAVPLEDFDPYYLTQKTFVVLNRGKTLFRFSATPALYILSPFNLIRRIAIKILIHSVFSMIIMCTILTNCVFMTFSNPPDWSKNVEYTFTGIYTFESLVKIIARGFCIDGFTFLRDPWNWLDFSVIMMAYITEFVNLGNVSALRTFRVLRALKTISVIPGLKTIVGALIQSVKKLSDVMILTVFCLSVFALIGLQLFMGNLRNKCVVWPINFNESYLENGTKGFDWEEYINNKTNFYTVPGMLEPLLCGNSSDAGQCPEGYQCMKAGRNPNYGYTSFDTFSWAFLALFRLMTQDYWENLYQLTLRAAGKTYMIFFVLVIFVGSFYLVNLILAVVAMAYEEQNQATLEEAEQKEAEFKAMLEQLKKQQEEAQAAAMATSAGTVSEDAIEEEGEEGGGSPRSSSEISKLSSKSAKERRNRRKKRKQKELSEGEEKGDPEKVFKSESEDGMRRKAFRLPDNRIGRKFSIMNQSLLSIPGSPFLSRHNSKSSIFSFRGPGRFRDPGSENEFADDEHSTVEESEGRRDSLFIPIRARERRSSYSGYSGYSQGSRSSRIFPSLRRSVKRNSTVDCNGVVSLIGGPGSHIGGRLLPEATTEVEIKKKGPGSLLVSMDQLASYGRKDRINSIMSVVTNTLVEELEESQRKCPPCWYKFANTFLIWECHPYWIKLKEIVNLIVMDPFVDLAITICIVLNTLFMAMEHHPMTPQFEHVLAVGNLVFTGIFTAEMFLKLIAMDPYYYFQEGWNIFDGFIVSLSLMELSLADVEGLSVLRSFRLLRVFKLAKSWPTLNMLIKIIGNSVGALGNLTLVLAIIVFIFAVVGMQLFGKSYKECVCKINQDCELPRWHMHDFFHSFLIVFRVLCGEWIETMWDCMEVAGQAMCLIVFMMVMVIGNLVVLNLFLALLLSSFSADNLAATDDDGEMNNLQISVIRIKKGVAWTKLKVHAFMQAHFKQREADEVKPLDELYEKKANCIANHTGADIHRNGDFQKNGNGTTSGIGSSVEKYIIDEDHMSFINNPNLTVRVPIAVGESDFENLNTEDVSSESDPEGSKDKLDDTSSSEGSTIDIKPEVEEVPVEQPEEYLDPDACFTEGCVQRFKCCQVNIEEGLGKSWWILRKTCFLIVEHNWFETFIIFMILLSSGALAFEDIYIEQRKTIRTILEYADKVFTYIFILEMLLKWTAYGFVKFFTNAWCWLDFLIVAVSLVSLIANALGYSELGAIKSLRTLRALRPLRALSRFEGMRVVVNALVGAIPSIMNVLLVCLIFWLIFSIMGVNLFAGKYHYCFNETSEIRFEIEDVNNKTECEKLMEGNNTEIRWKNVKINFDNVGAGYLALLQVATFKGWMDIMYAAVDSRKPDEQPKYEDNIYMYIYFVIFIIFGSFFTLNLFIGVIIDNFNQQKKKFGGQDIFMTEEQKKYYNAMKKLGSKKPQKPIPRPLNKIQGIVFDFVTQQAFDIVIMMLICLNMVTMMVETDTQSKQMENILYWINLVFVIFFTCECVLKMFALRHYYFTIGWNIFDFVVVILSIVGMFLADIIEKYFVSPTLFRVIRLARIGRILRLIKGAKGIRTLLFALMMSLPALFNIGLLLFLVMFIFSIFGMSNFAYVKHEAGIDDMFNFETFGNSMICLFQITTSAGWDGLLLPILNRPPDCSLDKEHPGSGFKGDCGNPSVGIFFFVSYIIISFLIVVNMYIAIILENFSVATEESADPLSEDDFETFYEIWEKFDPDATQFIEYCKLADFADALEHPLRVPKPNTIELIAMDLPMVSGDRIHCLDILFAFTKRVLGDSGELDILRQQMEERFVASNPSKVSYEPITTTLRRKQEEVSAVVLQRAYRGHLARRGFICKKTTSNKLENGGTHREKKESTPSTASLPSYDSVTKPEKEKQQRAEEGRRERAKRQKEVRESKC

Data set [7] addresses T2, Fibroblast growth factor 14 (Homo sapiens) (UniProt Q92915).
T2 sequence (whole entry): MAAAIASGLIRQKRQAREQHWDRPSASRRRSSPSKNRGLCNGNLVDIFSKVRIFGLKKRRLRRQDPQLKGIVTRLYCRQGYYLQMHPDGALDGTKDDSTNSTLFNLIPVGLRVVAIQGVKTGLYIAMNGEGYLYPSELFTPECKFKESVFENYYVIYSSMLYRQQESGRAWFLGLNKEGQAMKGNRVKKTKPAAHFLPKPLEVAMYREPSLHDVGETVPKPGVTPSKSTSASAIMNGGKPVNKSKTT
The data set can be described thus: Binding affinity to human recombinant FGF14 expressed in Escherichia coli BL21 assessed as assessed as induction of protein denaturation by measuring change in melting temperature at 50 uM by fluorescent dye based thermal shift assay. Particulars: filed as modulator.

The target in data set [8] is T1, Sodium channel protein type 8 subunit alpha. The data set is described as follows: Binding affinity to human recombinant Nav1.6 C-terminal domain expressed in Escherichia coli BL21 assessed as association rate constant by SPR analysis. Conditions: filed as modulator. The method in brief:
(§2)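 Biacore T100 runs with FGF14 (17,896 RU) or Nav1.6 C-tail (6,800 RU) amine-coupled on CM5 at pH 5.5. Compounds at 0.195–200 μM in PBS, 0.005% Tween-20, 2% DMSO; 50 μL/min at 25 °C. 120 s association, 150 s dissociation, DMSO calibration, blank subtraction. Rates from a Langmuir 1:1 fit; KD averages the kinetic and steady-state values. At least duplicate experiments.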
A general note: Surface plasmon resonance follows binding to a sensor surface in real time, without labels.
Target sequence in this assay (Q9UQD0 whole entry, looked up, the tested form may be a part): as the sequence (Q9UQD0 whole entry, looked up, the tested form may be a part) above

For data set [9] the target is unchanged. The data set can be described thus: Binding affinity to human recombinant Nav1.6 C-terminal domain expressed in Escherichia coli BL21 assessed as dissociation constant by SPR analysis. The gist of the method:
as §2
Target sequence in this assay (Q9UQD0 whole entry, the tested form may be a part): as the sequence (Q9UQD0 whole entry, looked up, the tested form may be a part) above

For data set [10] the target is unchanged. The data set can be described thus: Binding affinity to human recombinant Nav1.6 C-terminal domain expressed in Escherichia coli BL21 assessed as dissociation rate constant by SPR analysis. Conditions: filed as modulator. The method in brief: as §2
Target sequence in this assay (Q9UQD0 whole entry, looked up, the tested form may be a part): as the sequence (Q9UQD0 whole entry, looked up, the tested form may be a part) above

As to `CC(C)C[C@H](NC(=O)[C@@H]1CCCN1C(=O)C12CC3CC(CC(C3)C1)C2)C(=O)N[C@@H](CCC(=O)OC(C)(C)C)C(=O)N[C@H](C(=O)OC[C@@H]1CO1)C(C)C` (Adamantane1carbonyl-PLE(OtBu)V-X2), the IC50 in data set [1] came out at 25.1 µM. For the same compound, the inhibition result in the data set on HEK293 [2] is “inactive”. The Activity in the data set on HEK293 [3] (filed as modulator) is 13.1%; in the data set on HEK293 [4], “Non-Toxic”. In addition, in the data set with HEK293 [5], the Efficacy was 91.4%.
Regarding `CC(C)C[C@H](NC(=O)[C@@H]1CCCN1C(=O)c1ccc(F)cc1)C(=O)N[C@@H](CCC(=O)OC(C)(C)C)C(=O)N[C@H](C(N)=O)C(C)C` ({Benzoyl(4-F)}-PLE(OtBu)V-NH2), in the data set with HEK293 [2], the inhibition entry was “inactive”. Moreover, the Activity entry with HEK293 [4] is reported as “Non-Toxic”.
`COC(=O)[C@@H](NC(=O)[C@H](CCC(=O)OC(C)(C)C)NC(=O)[C@H](CC(C)C)NC(=O)[C@@H]1CCCN1C(=O)OCc1ccccc1)C(C)C` (Cbz-PLE(OtBu)V-OMe): in data set [1], the IC50 turned out to be 22.4 µM. Also, the inhibition entry in the data set with HEK293 [2] was “inactive”. Also, the Activity in the data set on HEK293 [3] (filed as modulator) is 39.8%; with HEK293 [4], “Non-Toxic”. The Efficacy with HEK293 [5] came to 93.3%.
In the case of `COC(=O)[C@@H](NC(=O)[C@H](CCC(=O)OC(C)(C)C)NC(=O)[C@H](CC(C)C)NC(=O)[C@@H]1CCCN1C(=O)OCC1c2ccccc2-c2ccccc21)C(C)C` (Fmoc-PLE(OtBu)V-OMe), in the data set with HEK293 [3], the Activity is 76.9%.
The same measure, in the same setting: for `CC(C)C[C@H](NC(=O)[C@@H]1CCCN1C(=O)OCc1ccccc1)C(=O)N[C@@H](CCC(=O)OC(C)(C)C)C(=O)N[C@H](C(=O)NC12CC3CC(CC(C3)C1)C2)C(C)C` (Cbz-PLE(OtBu)V-{NH(1-Adamantyl)}) the value was 81.5%.
Turning to `C=CCOC(=O)[C@@H](NC(=O)[C@H](CCC(=O)OC(C)(C)C)NC(=O)[C@H](CC(C)C)NC(=O)[C@@H]1CCCN1C(=O)OCc1ccccc1)C(C)C` (Cbz-PLE(OtBu)V-OAll), the IC50 in [1] came out at 15.4 µM. Besides, the ΔTm in data set [6] was -0.87 °C; in data set [7], 0.67 °C. Moreover, in the data set on HEK293 [2], the inhibition result is “inactive”. For the same compound, the Activity was 11.9% in the data set on HEK293 [3] (filed as modulator) and “Non-Toxic” in the data set on HEK293 [4]. Further, the figures for the K in data set [8] and in data set [10] were 2.57 10^5/M/s and 4.49 10^-3/s, respectively. For the same compound, in the data set on HEK293 [5], the Efficacy stood at 90.7%. In addition, the Kd in [9] is over 200 µM.
Consider `CC(C)C[C@H](NC(=O)[C@@H]1CCCN1C(=O)NC12CC3CC(CC(C3)C1)C2)C(=O)N[C@@H](CCC(=O)OC(C)(C)C)C(=O)N[C@H](C(N)=O)C(C)C` ({NH(1-Adamantyl)-CO}-PLE(OtBu)V-NH2), for which the Activity in the data set with HEK293 [3] came out at 83.5%.
The same measure, in the same setting: next, `CC(C)C[C@H](NC(=O)[C@@H]1CCCN1S(=O)(=O)c1ccc(F)cc1)C(=O)N[C@@H](CCC(=O)OC(C)(C)C)C(=O)N[C@H](C(N)=O)C(C)C` ({Benzenesulfonyl(4-F)}-PLE(OtBu)V-NH2): 86.4%; `CC(C)C[C@H](NC(=O)[C@@H]1CCCN1C(=O)OCc1ccccc1)C(=O)N[C@@H](CCC(=O)OC(C)(C)C)C(=O)N[C@H](C(=O)N1CCN(C)CC1)C(C)C` (Cbz-PLE(OtBu)V-{Piperazinyl(4-Me)}): 54.2%.
Take `CC(C)C[C@H](NC(=O)[C@@H]1CCCN1C(=O)OCc1ccccc1)C(=O)N[C@@H](CCC(=O)OC(C)(C)C)C(=O)N[C@H](C(=O)NCc1ccccc1)C(C)C` (Cbz-PLE(OtBu)V-NHBn): the inhibition entry in the data set on HEK293 [2] was “inactive”. In addition, the Activity in the data set with HEK293 [3] is 134%; in the data set with HEK293 [4], “Non-Toxic”.
Take `CC(C)C[C@H](NC(=O)[C@@H]1CCCN1C(=O)OCc1ccccc1)C(=O)N[C@@H](CCC(=O)OC(C)(C)C)C(=O)N[C@H](C(=O)NCCO)C(C)C` (Cbz-PLE(OtBu)V-NHCH2CH2OH): the Activity in the data set with HEK293 [3] is 118%.
For the compound `CC(C)C[C@H](NC(=O)[C@@H]1CCCN1C(=O)OCc1ccccc1)C(=O)N[C@@H](CCC(=O)OC(C)(C)C)C(=O)N[C@H](C(=O)N1CCOCC1)C(C)C` (Cbz-PLE(OtBu)V-Morpholide), the Activity in the data set on HEK293 [3] was found to be 72%.
